Experimental data collected from several papers.
Each line is one published result; the experiments were not run side by side.
Organism: Mycobacterium tuberculosis
Effect on: microbial growth

Compound	test	test system	conditions	MIC
CO[C@H]1/C=C/O[C@@]2(C)Oc3c(C)c(O)c4c(O)c(c(/C=N/N5CCN(C6CCCC6)CC5)c(O)c4c3C2=O)NC(=O)/C(C)=C\C=C\[C@H](C)[C@H](O)[C@@H](C)[C@@H](O)[C@@H](C)[C@H](OC(C)=O)[C@@H]1C	resazurin	H37RV	7 days	0.2 µg/mL
CC(C)c1nc2[nH]c(=O)n(O)c(=O)c2s1				65.4 µM
CCc1cc(=O)c2c(O)c3ccoc3c(OC)c2o1	resazurin	H37RV	21 days	512 µg/mL
NNC(=O)c1ccncc1	resazurin	H37RV	7 days	0.05 µg/mL
NNC(=O)c1ccncc1	resazurin	H37RV	5 days	0.03 µg/mL
O=c1[nH]c2nc(-c3ccccc3)sc2c(=O)n1O				12.8 µM
[H]/N=C(/N)N[C@H]1[C@H](O)[C@@H](O)[C@H](O[C@@H]2O[C@@H](C)[C@](O)(C=O)[C@H]2O[C@@H]2O[C@@H](CO)[C@H](O)[C@@H](O)[C@@H]2NC)[C@@H](N/C(N)=N\[H])[C@@H]1O	resazurin	H37RV	21 days	0.25 µg/mL
CC[C@@H](CO)NCCN[C@@H](CC)CO	resazurin	H37RV		2.45 µM
CCc1cc(=O)c2c(OCC(O)CNC(C)(C)C)c3ccoc3c(OC)c2o1 (centres unmarked)	resazurin		21 days	32 µg/mL
FC(F)(F)c1ccc(CCNc2cc(-c3ccccn3)nc3nnc(C4CC4)n23)cc1		H37RV		42 µM
CCc1cc(=O)c2c(OCC(O)CN3CCC(C)CC3)c3ccoc3c(OC)c2o1 (centres unmarked)	resazurin	H37RV	21 days	32 µg/mL
NNC(=O)c1ccncc1		H37RV		0.62 µM
Nc1nc2[nH]c(=O)n(O)c(=O)c2s1				> 100 µM
NNC(=O)c1ccncc1		H37RA		0.34 µM
C#CCNC(=O)c1c(-c2ccc(OC)cc2)oc2ccc(O)c(CN3CCCCC3)c12		CDC1551		0.8 µM
COc1cc(C=NNC(N)=S)ccc1OC(=O)CN1C(=O)CSC1=O	resazurin	H37RV		5.23 µM
CO[C@H]1/C=C/O[C@@]2(C)Oc3c(C)c(O)c4c(O)c(c(/C=N/N5CCN(C)CC5)c(O)c4c3C2=O)NC(=O)/C(C)=C\C=C\[C@H](C)[C@H](O)[C@@H](C)[C@@H](O)[C@@H](C)[C@H](OC(C)=O)[C@@H]1C	resazurin		21 days	64 µg/mL
O=C(Cc1ccccc1)Nc1cc(-c2ccccn2)nc2nncn12		H37RV		2 µM
COC(=O)C=C1SC(=NN=Cc2ccc(OC(=O)CN3C(=O)CSC3=O)cc2)NC1=O	resazurin	H37RV		34.6 µM

Compound	test	test system	conditions	MIC
Cc1ccc(CCNc2cc(C3CCCO3)nc3nncn23)cc1 (centres unmarked)		H37RV		47 µM
[H]/N=C(/N)N[C@H]1[C@H](O)[C@@H](O)[C@H](O[C@@H]2O[C@@H](C)[C@](O)(C=O)[C@H]2O[C@@H]2O[C@@H](CO)[C@H](O)[C@@H](O)[C@@H]2NC)[C@@H](N/C(N)=N\[H])[C@@H]1O	resazurin	H37RV	5 days	1 µg/mL
CCCc1ccc(CNc2cc(-c3ccccn3)nc3nncn23)cc1		H37RV	5 days	> 100 µM
CC(=O)NC[C@H]1CN(c2ccc(N3CCOCC3)c(F)c2)C(=O)O1	resazurin	H37RV	21 days	0.003 µg/mL
O=c1[nH]c2nc(-c3ccncc3)sc2c(=O)n1O				> 100 µM
COc1c(N2C[C@@H]3CCCN[C@@H]3C2)c(F)cc2c(=O)c(C(=O)O)cn(C3CC3)c12		H37RV		0.125 µg/mL
CCc1cc(=O)c2c(OCC(O)CN(CC)CC)c3ccoc3c(OC)c2o1 (centres unmarked)	resazurin	H37RV	21 days	128 µg/mL
NC(=S)NN=Cc1ccc(OC(=O)CN2C(=O)CSC2=O)c(Cl)c1	resazurin	H37RV		5.17 µM
Brc1ccc(CCNc2cc(-c3ccccn3)nc3nncn23)cc1		H37RV		1.1 µM
NC(=S)NN=Cc1ccc(OC(=O)CN2C(=O)CSC2=O)c(Br)c1	resazurin	H37RV		9.27 µM
CCOC(=O)c1c(-c2ccc(OC)cc2)oc2ccc(O)c(CN3CCN(Cc4cn(C[C@H]5O[C@H](O[C@H]6O[C@H](CO)[C@@H](O)[C@H](O)[C@H]6O)[C@H](O)[C@@H](O)[C@@H]5O)nn4)CC3)c12		CDC1551		5.3 µM
COc1nc2ccc(Br)cc2cc1[C@@H](c1ccccc1)[C@@](O)(CCN(C)C)c1cccc2ccccc12		H37RV		0.31 µM
O=[N+]([O-])c1cn2c(n1)OC[C@@H](OCc1ccc(OC(F)(F)F)cc1)C2		H37RV		0.125 µg/mL
CCCCCc1ccc(Nc2cc(-c3ccccn3)nc3nncn23)cc1		H37RV		> 100 µM
COc1ccc(-c2oc3ccc(O)c(CN4CCCCC4)c3c2C(=O)NCc2cn(Cc3ccccc3)nn2)cc1		CDC1551		2 µM
CC(CNc1cc(-c2ccccn2)nc2nncn12)c1ccccc1 (centres unmarked)		H37RV	5 days	> 100 µM
CCc1cc(=O)c2c(OCC3CO3)c3ccoc3c(OC)c2o1 (centres unmarked)	resazurin		21 days	64 µg/mL
CCCc1nc2[nH]c(=O)n(O)c(=O)c2s1				47.4 µM
FC(F)(F)Oc1ccc(CCNc2cc(-c3cccs3)nc3nncn23)cc1		H37RV		0.33 µM
